According to ChEMBL document CHEMBL2321678, “Incorporation of non-natural amino acids improves cell permeability and potency of specific inhibitors of proteasome trypsin-like sites” (J Med Chem, 2013):
Activity calls are given as the source filed them. The calls are words filed in the database; no cut-off is given here.

What was measured:
[1] = Inhibition of chymotrypsin-like activity of rabbit 26s proteasome beta 5 subunit assessed as hydrolysis of Suc-LLVY-amc fluorogenic substrate preincubated for 30 mins followed by substrate addition measured for 30 mins by fluorescence plate reader analysis; design: species or system Oryctolagus cuniculus
Outline: (§1)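 Purified rabbit-muscle 26S proteasome (final 3 µg/mL) preincubated 30 min with a range of inhibitor concentrations. Slopes expressed as % of mock; IC50 by four-parameter least-squares fit.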

[2] = Inhibition of trypsin-like activity of rabbit 26s proteasome beta 2 subunit assessed as hydrolysis of Ac-RLR-amc fluorogenic substrate preincubated for 30 mins followed by substrate addition measured for 30 mins by fluorescence plate reader analysis; design: species or system Oryctolagus cuniculus; outline: as §1
[3] = Inhibition of caspase-like activity of rabbit 26s proteasome beta 1 subunit assessed as hydrolysis of Acn-LPnLD-amc fluorogenic substrate preincubated for 30 mins followed by substrate addition measured for 30 mins by fluorescence plate reader analysis; design: species or system Oryctolagus cuniculus; outline: as §1
NCI-H929 [4] = test: Inhibition of cathepsin in human NCI-H929 cells assessed as hydrolysis of Z-FR-amc fluorogenic substrate after 6 hrs; format: cell-based
Outline: (§2)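 NCI-H929 cells treated 6 h, washed and permeabilized on ice with 0.05% digitonin in Tris pH 7.5 sucrose buffer. Cytosol removed by centrifugation, then the pellet lysed in Bis-Tris pH 5.5/CHAPS buffer. Protein-normalized extract added to 40 µM Z-FR-amc in phosphate pH 6.0, EDTA, DTT. Fluorescence read continuously for 30 min; rate from slopes.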

Oryctolagus cuniculus = species on record: Oryctolagus cuniculus; test: Selectivity ratio of IC50 for chymotrypsin-like activity of rabbit 26s proteasome beta 5 subunit to IC50 for trypsin-like activity of rabbit 26s proteasome beta 2 subunit
Outline: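 Purified rabbit-muscle 26S proteasome (final 3 µg/mL) preincubated 30 min with a range of inhibitor concentrations. […] Amc release read continuously for 30 min (ex 380/em 460 nm). Slopes expressed as % of mock; IC50 by four-parameter least-squares fit.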

Homo sapiens = species on record: Homo sapiens; test: Selectivity ratio of IC50 for chymotrypsin-like activity of human proteasome beta 5 subunit to IC50 for trypsin-like activity of human proteasome beta 2 subunit
[5] = target: T1, Proteasome Macropain subunit MB1 (Homo sapiens, UniProt P28074); test: Inhibition of chymotrypsin-like activity of proteasome beta 5 subunit in HEK-293T cell lysates using BODIPY-BODIPY-TMR-epoxomicin as probe after 1 hr by SDS-PAGE analysis
T1 sequence (P28074 whole entry): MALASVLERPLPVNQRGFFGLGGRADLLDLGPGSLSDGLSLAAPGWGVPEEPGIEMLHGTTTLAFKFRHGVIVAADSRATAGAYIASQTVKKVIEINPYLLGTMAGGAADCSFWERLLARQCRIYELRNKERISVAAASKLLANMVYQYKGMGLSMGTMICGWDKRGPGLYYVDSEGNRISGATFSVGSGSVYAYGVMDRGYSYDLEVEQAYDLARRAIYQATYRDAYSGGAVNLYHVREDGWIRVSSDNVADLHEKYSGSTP
Outline: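 Then 1 h at 37 °C with BODIPY-TMR-Ahx3L3-vs or BODIPY-TMR-epoxomicin (0.5 µM). Three independent experiments; IC50 fitted.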

[6] = target: T1, Proteasome Macropain subunit MB1; test: Inhibition of chymotrypsin-like activity of proteasome in human RPMI-8226 cells after 6 hrs by proteasomeGlo assay; format: cell-based
Outline: (§3)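 Cells then pelleted, resuspended in PBS and mixed with site-specific luminogenic substrates in lysis/assay buffer. Mixing 3 min, then 17 min in the dark before luminescence, triplicate per substrate/point. Activity as % of mock; IC50 from a four-parameter nonlinear fit.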

[7] = target: T1, Proteasome Macropain subunit MB1; test: Inhibition of chymotrypsin-like activity of proteasome in human NCI-H929 cells after 6 hrs by proteasomeGlo assay; format: cell-based; outline: as §3
[8] = target: Proteasome Macropain subunit (Homo sapiens) (UniProt P49721); test: Selectivity ratio of IC50 for trypsin-like activity of proteasome in human RPMI-8226 cells to IC50 for trypsin-like activity of proteasome in human NCI-H929 cells; format: cell-based
Proteasome Macropain subunit (Homo sapiens), sequence (P49721 whole entry): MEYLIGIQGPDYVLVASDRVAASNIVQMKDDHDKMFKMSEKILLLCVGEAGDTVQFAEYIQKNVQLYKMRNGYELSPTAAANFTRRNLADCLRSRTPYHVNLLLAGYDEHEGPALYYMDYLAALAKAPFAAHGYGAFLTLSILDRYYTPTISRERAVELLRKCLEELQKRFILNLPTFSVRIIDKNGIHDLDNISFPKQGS

RPMI-8226 [9] = test: Potentiation of NC-022-induced sensitization of human RPMI8226 cells to Carfilzomib assessed as cell viability at 10 uM after 48 hrs; format: functional, cell-based
RPMI-8226 [10] = test: Sensitization of human RPMI8226 cells to Carfilzomib assessed as cell viability at 10 uM after 48 hrs; format: functional, cell-based
NCI-H929 [11] = test: Partial inhibition of cathepsin in human NCI-H929 cells assessed as hydrolysis of Z-FR-amc fluorogenic substrate after 6 hrs; format: cell-based; outline: as §2
[12] = target: T2, Proteasome Macropain subunit MB1 (Homo sapiens) (UniProt P28074); test: Inhibition of chymotrypsin-like activity of proteasome beta 5 subunit in HEK-293T cell lysates after 1 hr by SDS-PAGE analysis
T2 sequence (whole entry): T1 sequence (P28074 whole entry)
Outline: (§4)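 Then 1 h at 37 °C with BODIPY-TMR-Ahx3L3-vs or BODIPY-TMR-epoxomicin (0.5 µM). Samples run on 12.5% SDS-PAGE; β2/β5 band fluorescence taken relative to mock. Three independent experiments; IC50 fitted.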

[13] = target: Proteasome Macropain subunit (Homo sapiens) (UniProt P49721); test: Inhibition of trypsin-like activity of proteasome beta 2 subunit in HEK-293T cell lysates after 1 hr by SDS-PAGE analysis; outline: as §4
RPMI-8226 [14] = test: Sensitization of human RPMI8226 cells to Carfilzomib assessed as cell viability at 27 uM after 47 hrs; format: functional, cell-based
RPMI-8226 [15] = test: Sensitization of human RPMI8226 cells to Carfilzomib assessed as cell viability at 1 uM after 47 hrs; format: functional, cell-based
RPMI-8226 [16] = test: Sensitization of human RPMI8226 cells to Bortezomib assessed as cell viability at 1 uM after 47 hrs; format: functional, cell-based
Outline: (§5)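 RPMI-8226 grown in RPMI-1640 with 10% FBS, penicillin, streptomycin and plasmocin, 5% CO2. For sensitization, cells exposed to bortezomib for 1 h, then 47 h with the trypsin-site inhibitor (1 µM). Viability by Alamar Blue dye conversion; mean ± SEM of three biological replicates.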

RPMI-8226 [17] = test: Cytotoxicity against human RPMI8226 cells; format: functional, cell-based; outline: as §5
Saccharomyces cerevisiae = test: Inhibition of caspase-like activity of yeast 20s proteasome beta 1 subunit assessed as hydrolysis of […] fluorogenic substrate at 200 uM after 15 mins by fluorescence spectrophotometry
Outline: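 Yeast 20S core particle (0.10 nM) preincubated 15 min with inhibitor, which stays present during the assay. Substrate ZLLE-amc for caspase-like sites, 250 µM, in 20 mM Tris, 0.01% SDS, pH 7.5. Hydrolysis monitored for 1 h at room temperature (ex 360/em 460 nm).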

[18] = Inhibition of chymotrypsin-like activity of yeast 20s proteasome beta 5 subunit assessed as hydrolysis of Suc-LLVY-amc fluorogenic substrate after 15 mins by fluorescence spectrophotometry; design: species or system Saccharomyces cerevisiae

| SMILES | IC50 [1] | IC50 [2] | IC50 [3] | Ratio IC50 (Oryctolagus cuniculus) | Ratio IC50 (Homo sapiens) | IC50 [5] | also measured |
| --- | --- | --- | --- | --- | --- | --- | --- |
| CC(=O)N[C@@H](CCCNC(=N)N)C(=O)N[C@@H](CC(C)C)C(=O)N[C@@H](CCCNC(=N)N)C(=O)[C@@]1(C)CO1 | > 30 µM | 0.08 µM | > 30 µM |  |  |  |  |
| CC(C)C[C@H](NC(=O)[C@H](Cc1ccncc1)NC(=O)[C@H](Cc1ccccc1)N=[N+]=[N-])C(=O)N[C@H](/C=C/S(C)(=O)=O)Cc1ccc(CN)cc1 |  | 0.012 µM | 30 µM |  |  |  | inhibition (NCI-H929 [4]): Active |
| CC(C)C[C@H](NC(=O)[C@H](Cc1ccccc1)N=[N+]=[N-])C(=O)N[C@@H](CC(C)C)C(=O)N[C@H](/C=C/S(C)(=O)=O)CCCCN | 22 µM | 0.74 µM | > 30 µM |  |  |  |  |
| CC(C)C[C@H](NC(=O)[C@H](Cc1ccc(CN)cc1)NC(=O)[C@H](Cc1ccccc1)N=[N+]=[N-])C(=O)N[C@H](/C=C/S(C)(=O)=O)Cc1ccc(N)cc1 | 0.19 µM | 0.0063 µM | > 30 µM | 59 | 6.3 | 0.63 µM |  |
| Cc1c(O)cccc1C(=O)N[C@H](C(=O)N[C@@H](CO)C(=O)N[C@@H](CCCNC(=N)N)C(=O)[C@@]1(C)CO1)C(C)C | 80 µM | 0.3 µM | 80 µM | 267 |  |  | IC50 [6]: > 30 µM; IC50 [7]: > 30 µM; Ratio IC50 [8]: 25 |
| CC(C)C[C@H](NC(=O)[C@H](Cc1ccccc1)N=[N+]=[N-])C(=O)N[C@@H](CC(C)C)C(=O)N[C@H](/C=C/S(C)(=O)=O)Cc1ccc(N)cc1 | 0.04 µM | 0.11 µM | 23 µM | 0.36 | 0.73 | 1.1 µM |  |
| CCOC(=O)[C@H]1O[C@@H]1C(=O)N[C@@H](CC(C)C)C(=O)NCCC(C)C |  |  |  |  |  |  | Activity (RPMI-8226 [9]): inactive; Activity (RPMI-8226 [10]): inactive |
| CC(C)C[C@@H](/C=C/S(C)(=O)=O)NC(=O)[C@H](CC(C)C)NC(=O)[C@H](Cc1ccc(CN)cc1)NC(=O)[C@H](Cc1ccccc1)N=[N+]=[N-] | 0.01 µM | 0.18 µM |  | 0.057 | 2.5 | 0.48 µM |  |
| CC(C)C[C@H](NC(=O)[C@H](Cc1ccccc1)NC(=O)[C@H](Cc1ccccc1)N=[N+]=[N-])C(=O)N[C@H](/C=C/S(C)(=O)=O)Cc1ccccc1 | 1 µM | > 30 µM | > 30 µM |  | 0.04 | 0.11 µM |  |
| CC(C)C[C@H](NC(=O)[C@H](Cc1ccccc1)N=[N+]=[N-])C(=O)N[C@@H](CC(C)C)C(=O)N[C@@H](Cc1ccc(N)cc1)C(=O)[C@@]1(C)CO1 | 0.01 µM | 1.8 µM | > 30 µM | 0.0056 |  |  |  |
| CC(C)C[C@H](NC(=O)[C@H](Cc1ccc(N)cc1)NC(=O)[C@H](Cc1ccccc1)N=[N+]=[N-])C(=O)N[C@H](/C=C/S(C)(=O)=O)Cc1ccc(CN)cc1 | 3.4 µM | 0.03 µM | 30 µM |  |  |  | inhibition (NCI-H929 [11]): Active |
| CC1=CC(C)=[N+]2C1=C(CCCCc1cn([C@@H](Cc3ccccc3)C(=O)N[C@@H](CC(C)C)C(=O)N[C@@H](CC(C)C)C(=O)N[C@H](/C=C/S(C)(=O)=O)Cc3ccc(CN)cc3)nn1)c1c(C)cc(C)n1[B-]2(F)F |  |  |  |  |  |  | inhibition [12]: Active; inhibition [13]: Active |
| CC(C)C[C@H](NC(=O)[C@H](Cc1ccccc1)N=[N+]=[N-])C(=O)N[C@@H](CC(C)C)C(=O)N[C@H](/C=C/S(C)(=O)=O)Cc1ccc(CN)cc1 |  |  |  |  |  |  | Activity (RPMI-8226 [14]): Active; Activity (RPMI-8226 [15]): Active; Activity (RPMI-8226 [16]): Active; Activity (RPMI-8226 [17]): inactive; inhibition (Saccharomyces cerevisiae): inactive; inhibition (NCI-H929 [11]): Active |
| Cc1c(O)cccc1C(=O)N[C@H](C(=O)N[C@@H](CO)C(=O)N[C@H](/C=C/S(C)(=O)=O)Cc1ccc(N)cc1)C(C)C | 0.2 µM | > 30 µM | > 30 µM | < 0.0067 |  |  |  |
| CC(C)C[C@@H](/C=C/S(C)(=O)=O)NC(=O)[C@H](CC(C)C)NC(=O)[C@H](Cc1ccncc1)NC(=O)[C@H](Cc1ccccc1)N=[N+]=[N-] | 0.005 µM | 24 µM | > 30 µM | 0.00021 | 0.029 | 0.16 µM |  |
| CC(C)C[C@H](NC(=O)[C@H](Cc1ccccc1)N=[N+]=[N-])C(=O)N[C@@H](CC(C)C)C(=O)N[C@H](/C=C/S(C)(=O)=O)Cc1ccncc1 | < 0.1 µM | 0.42 µM | > 30 µM |  |  | 1.5 µM |  |
| CC(C)C[C@H](NC(=O)[C@H](Cc1ccc(CN)cc1)NC(=O)[C@H](Cc1ccccc1)N=[N+]=[N-])C(=O)N[C@H](/C=C/S(C)(=O)=O)Cc1ccc(CN)cc1 | 8.9 µM | 0.0066 µM |  |  |  |  | inhibition (NCI-H929 [4]): Active |
| CC(C)C[C@H](NC(=O)[C@H](Cc1ccc(CN)cc1)NC(=O)[C@H](Cc1ccccc1)N=[N+]=[N-])C(=O)N[C@H](/C=C/S(C)(=O)=O)Cc1ccncc1 | 0.41 µM | 0.045 µM | > 30 µM | 9.1 | 6.5 | 2.4 µM |  |
| Cc1c(O)cccc1C(=O)N[C@H](C(=O)N[C@@H](CO)C(=O)N[C@H](/C=C/S(C)(=O)=O)Cc1ccc(CN)cc1)C(C)C |  |  | 21 µM |  |  |  | inhibition (NCI-H929 [4]): inactive; IC50 [18]: 19.3 µM |
| CC(C)C[C@H](NC(=O)[C@H](Cc1ccccc1)N=[N+]=[N-])C(=O)N[C@@H](CC(C)C)C(=O)N[C@@H](Cc1ccc(CN)cc1)C(=O)[C@@]1(C)CO1 | 2.7 µM | 0.25 µM | 11 µM |  |  |  |  |
| CC1=CC(C)=[N+]2C1=C(CCCCc1cn([C@@H](Cc3ccccc3)C(=O)N[C@@H](Cc3ccc(CN)cc3)C(=O)N[C@@H](CC(C)C)C(=O)N[C@H](/C=C/S(C)(=O)=O)Cc3ccc(CN)cc3)nn1)c1c(C)cc(C)n1[B-]2(F)F |  |  |  |  |  |  | inhibition [13]: inactive |
| CC(C)C[C@@H](/C=C/S(C)(=O)=O)NC(=O)[C@H](CC(C)C)NC(=O)[C@H](Cc1ccc(N)cc1)NC(=O)[C@H](Cc1ccccc1)N=[N+]=[N-] | < 0.004 µM | 24 µM | > 30 µM |  | 0.034 | 0.093 µM |  |
| CC(=O)N[C@@H](CC(C)C)C(=O)N[C@@H](CC(C)C)C(=O)N[C@@H](CCCNC(=N)N)C(=O)[C@@]1(C)CO1 | > 30 µM | 1 µM | > 30 µM |  |  |  |  |
